From ChEMBL document CHEMBL1135396, “Synthesis and inotropic activity of 1-(O-aminoalkyloximes) of perhydroindene derivatives as simplified digitalis-like compounds acting on the Na(+),K(+)-ATPase” (J Med Chem, 2002)
pEC50, pIC50: −log10 of the molar value. Each block holds one compound with its values, some of them ahead of it.

How the values were obtained:
[1] = molecular target: Sodium/potassium-transporting ATPase; assay: 50% displacement of the specific [3H]ouabain binding from the dog kidney Na+/K+ ATPase; format: protein-complex assay, Canis lupus familiaris
Outline: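 [3H]ouabain binding was measured on isolated, purified dog kidney Na+,K+-ATPase (α1 isoform), with compounds used within 1–4 h of dissolution.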

Cavia porcellus [2] = species on record: Cavia porcellus; assay: Concentration of compound to obtain maximum inotropic activity on electrically driven guinea pig left atrium; format: functional, Cardiac atrium
Outline: (§1)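 Electrically paced guinea pig left atria (platinum electrodes, 1 Hz, 1 ms pulses at twice threshold voltage) were equilibrated for 60 min. Cumulative compound concentrations were then added, each left in contact until maximal response or arrhythmias appeared. Force of contraction was recorded.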

Cavia porcellus [3] = species on record: Cavia porcellus; assay: Maximal increase in force of contraction in electrically driven guinea pig left atrium; format: functional, Cardiac atrium; outline: as §1
Cavia porcellus [4] = species on record: Cavia porcellus; assay: Concentration of compound producing 50% of the maximal increase in force of contraction in electrically driven guinea pig left atrium; format: functional; conditions: Cardiac atrium
Outline: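 Whole guinea pig left atria were paced through platinum electrodes with 1 Hz square-wave pulses (1 ms, twice threshold voltage) and equilibrated for 60 min. Compounds were then added cumulatively, each concentration held until maximal response or arrhythmia. The concentration giving half-maximal increase in contractile force was calculated from concentration–response curves.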

[5] = molecular target: Sodium/potassium-transporting ATPase; assay: 30% displacement of the specific [3H]ouabain binding from the dog kidney Na+/K+ ATPase; format: protein-complex assay, Canis lupus familiaris
[6] = molecular target: Sodium/potassium-transporting ATPase; assay: 45% displacement of the specific [3H]ouabain binding from the dog kidney Na+/K+ ATPase; format: protein-complex assay, Canis lupus familiaris
[7] = molecular target: Sodium/potassium-transporting ATPase; assay: 35% displacement of the specific [3H]-ouabain binding from the dog kidney Na+/K+ ATPase; format: protein-complex assay, Canis lupus familiaris
[8] = molecular target: Sodium/potassium-transporting ATPase; assay: 20% displacement of the specific [3H]ouabain binding from the dog kidney Na+/K+ ATPase; format: protein-complex assay, Canis lupus familiaris

SMILES: C[C@]12CC[C@H](O)C[C@H]1CC[C@@H]1[C@@H]2CC[C@]2(C)[C@@H](/C=C/C=N/OCCN)CC[C@]12O
- pIC50 [1]: 7.80
- Concentration giving maximal inotropic effect (Cavia porcellus [2]): 0.3 µM
- Increase (Emax) (Cavia porcellus [3]): 155%

SMILES: CN(C)CCO/N=C/C=C/[C@H]1CC[C@]2(O)[C@@H]3CC[C@@H]4C[C@@H](O)CC[C@]4(C)[C@H]3CC[C@]12C
- pIC50 [1]: 7.60
- Concentration giving maximal inotropic effect (Cavia porcellus [2]): 0.3 µM
- Increase (Emax) (Cavia porcellus [3]): 191%

SMILES: CN(C)CCO/N=C/[C@H]1CC[C@]2(O)[C@@H]3CC[C@@H]4C[C@@H](O)CC[C@]4(C)[C@H]3CC[C@]12C
- pIC50 [1]: 7.40
- Increase (Emax) (Cavia porcellus [3]): 39%

SMILES: CN(C)CCO/N=C/[C@H]1CC[C@]2(O)CC([C@H]3CC[C@@H](O)CC3)CC[C@]12C (some centres not stated)
- pIC50 [1]: 5.80

SMILES: CN(C)CCO/N=C/[C@H]1CC[C@]2(O)CC([C@H]3CC[C@H](O)CC3)CC[C@]12C (some centres not stated)
- pIC50 [1]: 6.00

SMILES: CN(C)CCO/N=C/[C@H]1CC[C@]2(O)C[C@@H](c3ccc(O)cc3)CC[C@]12C
- pIC50 [1]: 5.60

SMILES: CN(C)CCO/N=C/C=C/[C@H]1CC[C@]2(O)C[C@@H](C3CCCCC3)CC[C@]12C
- pIC50 [1]: 6.00
- Concentration giving maximal inotropic effect (Cavia porcellus [2]): 100 µM
- pEC50 (Cavia porcellus [4]): 4.70
- Increase (Emax) (Cavia porcellus [3]): 50%

SMILES: CN(C)CCO/N=C/CC[C@H]1CC[C@]2(O)C[C@@H](C3CCCCC3)CC[C@]12C
- pIC50 [1]: 5.30

SMILES: CC(/C=N/OCCN(C)C)=C\[C@H]1CC[C@]2(O)C[C@@H](C3CCCCC3)CC[C@]12C
- pIC50 [1]: 5.70

SMILES: Cc1ccc([C@H]2CC[C@]3(C)[C@@H](/C=N/OCCN(C)C)CC[C@]3(O)C2)cc1
- pIC50 [1]: 5.00

SMILES: CN(C)CCO/N=C/[C@H]1CC[C@]2(O)C[C@H](c3ccccc3)CC[C@]12C
- pIC50 [5]: < 4.00

SMILES: CN(C)CCCO/N=C/[C@H]1CC[C@]2(O)C[C@@H](C3CCCCC3)CC[C@]12C
- pIC50 [1]: 5.49

SMILES: C[C@]12CC[C@H](c3ccc(CO)cc3)C[C@@]1(O)CC[C@@H]2/C=N/OCCN
- pIC50 [1]: 5.60

SMILES: CN(C)CCO/N=C/[C@H]1CC[C@]2(O)C[C@H](Cc3ccccc3)CC[C@]12C
- pIC50 [6]: < 4.00

SMILES: CN(C)CCCCO/N=C/[C@H]1CC[C@]2(O)C[C@@H](C3CCCCC3)CC[C@]12C
- pIC50 [1]: 5.00

SMILES: CN(C)CCONC[C@H]1CC[C@]2(O)C[C@@H](c3ccccc3)CC[C@]12C
- pIC50 [1]: 5.00

SMILES: CN(C)CCO/N=C/[C@H]1CC[C@]2(O)C[C@@H](C3CCCCC3)CC[C@]12C
- pIC50 [1]: 5.80
- Concentration giving maximal inotropic effect (Cavia porcellus [2]): 100 µM
- pEC50 (Cavia porcellus [4]): 4.92
- Increase (Emax) (Cavia porcellus [3]): 70%

SMILES: C[C@]12CC[C@H](c3cccc(CO)c3)C[C@@]1(O)CC[C@@H]2/C=N/OCCN
- pIC50 [1]: 5.60

SMILES: C[C@]12CC[C@H](C3CCCCC3)C[C@@]1(O)CC[C@@H]2/C=C/C=N/N=C(N)N
- pIC50 [1]: 4.80

SMILES: CN(C)CCO/N=C/[C@H]1CC[C@]2(O)C[C@@H](c3ccc(CO)cc3)CC[C@]12C
- pIC50 [1]: 5.10

SMILES: Cc1cccc([C@H]2CC[C@]3(C)[C@@H](/C=N/OCCN(C)C)CC[C@]3(O)C2)c1
- pIC50 [1]: 5.30

SMILES: C[C@]12CC[C@H](C3CCCCC3)C[C@@]1(O)CC[C@@H]2C1=CC(=O)OC1
- pIC50 [5]: < 5.00

SMILES: C[C@]12CC[C@H](c3ccccc3)C[C@@]1(O)CC[C@@H]2/C=N/OCCN
- pIC50 [1]: 5.40

SMILES: C[C@]12CC[C@H](C3CCCCC3)C[C@@]1(O)CC[C@@H]2/C=N/OCCCN
- pIC50 [1]: 6.10

SMILES: C[C@]12CC[C@H](C3CCCCC3)C[C@@]1(O)CC[C@@H]2C/C=N\OCCN
- pIC50 [1]: 5.80

SMILES: CN(C)CCO/N=C/[C@H]1CC[C@]2(O)C[C@@H](c3cccc(O)c3)CC[C@]12C
- pIC50 [1]: 5.00

SMILES: C[C@]12CC[C@H](C3CCCCC3)C[C@@]1(O)CC[C@@H]2/C=N/OCCCCN
- pIC50 [1]: 4.89

SMILES: CN(C)CCO/N=C/[C@H]1CC[C@]2(O)C[C@@H](c3cccnc3)CC[C@]12C
- pIC50 [1]: 4.89

SMILES: C[C@]12CC[C@H](c3ccccc3)C[C@@]1(O)CC[C@@H]2/C=N/N=C(N)N
- pIC50 [7]: < 4.00

SMILES: CN(C)CCO/N=C/[C@H]1CC[C@]2(O)C[C@@H](c3cccc(CO)c3)CC[C@]12C
- pIC50 [1]: 5.30

SMILES: CC(/C=N/N=C(N)N)=C\[C@H]1CC[C@]2(O)C[C@@H](C3CCCCC3)CC[C@]12C
- pIC50 [7]: < 4.00

SMILES: C[C@]12CC[C@H](C3CCCCC3)C[C@@]1(O)CC[C@@H]2CC/C=N/OCCN
- pIC50 [1]: 5.49

SMILES: CN(C)CCO/N=C/[C@H]1CC[C@]2(O)C[C@H](CC3CCCCC3)CC[C@]12C
- pIC50 [1]: 4.00

SMILES: C[C@]12CC[C@H](C3CCCCC3)C[C@@]1(O)CC[C@@H]2/C=C/C=N/OCCN
- pIC50 [1]: 6.00
- Concentration giving maximal inotropic effect (Cavia porcellus [2]): 100 µM
- pEC50 (Cavia porcellus [4]): 4.82
- Increase (Emax) (Cavia porcellus [3]): 90%

SMILES: CN(C)CCO/N=C/[C@H]1CC[C@]2(O)C[C@@H](c3ccc(OCCN(C)C)cc3)CC[C@]12C
- pIC50 [1]: 6.00

SMILES: Cc1cccc([C@H]2CC[C@]3(C)[C@@H](/C=N/OCCN)CC[C@]3(O)C2)c1
- pIC50 [1]: 5.49

SMILES: CN(C)CCO/N=C/[C@H]1CC[C@]2(O)C[C@@H](c3ccncc3)CC[C@]12C
- pIC50 [1]: 5.60

- pIC50 [1]: 5.10
SMILES: CN(C)CCO/N=C/[C@H]1CC[C@]2(O)C/C(=C\c3ccccc3)CC[C@]12C

- pIC50 [1]: 4.30
SMILES: CN(C)CCO/N=C/[C@H]1CC[C@]2(O)C/C(=C/c3ccccc3)CC[C@]12C

SMILES: CN(C)CCO/N=C/[C@H]1CC[C@]2(O)C[C@@H](Cc3ccccc3)CC[C@]12C
- pIC50 [1]: 5.49

SMILES: CC(/C=N/OCCN)=C\[C@H]1CC[C@]2(O)C[C@@H](C3CCCCC3)CC[C@]12C
- pIC50 [1]: 5.89

SMILES: C[C@]12CC[C@H](C3CCCCC3)C[C@@]1(O)CC[C@@H]2/C=N/OCCN
- pIC50 [1]: 6.00

SMILES: C[C@]12CC[C@H](c3ccccc3)C[C@@]1(O)CC[C@@H]2CNOCCN
- pIC50 [1]: 4.70

SMILES: Cc1ccc([C@H]2CC[C@]3(C)[C@@H](/C=N/OCCN)CC[C@]3(O)C2)cc1
- pIC50 [1]: 5.20

SMILES: CN(C)CCO/N=C/[C@H]1CC[C@]2(O)C[C@@H](c3ccccc3)CC[C@]12C
- pIC50 [1]: 5.49

SMILES: C[C@]12CCCC[C@@]1(O)CC[C@@H]2/C=N/OCCCN
- pIC50 [8]: < 4.00

SMILES: CN(C)CCO/N=C/[C@H]1CC[C@]2(O)C[C@@H](CC3CCCCC3)CC[C@]12C
- pIC50 [1]: 5.40

SMILES: C[C@]12CC[C@H](C3CCCCC3)C[C@@]1(O)CC[C@@H]2/C=N/N=C(N)N
- pIC50 [1]: 4.20

SMILES: CN(C)CCO/N=C\C[C@H]1CC[C@]2(O)C[C@@H](C3CCCCC3)CC[C@]12C
- pIC50 [1]: 5.80

SMILES: C[C@]12CC[C@H](O)C[C@H]1CC[C@@H]1[C@@H]2CC[C@]2(C)[C@@H](C3=CC(=O)OC3)CC[C@]12O [DIGITOXIGENIN]
- Concentration giving maximal inotropic effect (Cavia porcellus [2]): 3 µM
- Increase (Emax) (Cavia porcellus [3]): 200%

SMILES: C[C@H]1O[C@@H](O[C@H]2[C@@H](O)C[C@H](O[C@H]3[C@@H](O)C[C@H](O[C@H]4CC[C@@]5(C)[C@H](CC[C@@H]6[C@@H]5C[C@@H](O)[C@]5(C)[C@@H](C7=CC(=O)OC7)CC[C@]65O)C4)O[C@@H]3C)O[C@@H]2C)C[C@H](O)[C@@H]1O [DIGOXIN]
- Concentration giving maximal inotropic effect (Cavia porcellus [2]): 1 µM
- Increase (Emax) (Cavia porcellus [3]): 184%
